From ChEMBL document CHEMBL5338759, “N-Phenyl-1-(phenylsulfonyl)-1H-1,2,4-triazol-3-amine as a New Class of HIV-1 Non-nucleoside Reverse Transcriptase Inhibitor” (J Med Chem, 2023)

How the values were obtained:
[1] = test system: Human immunodeficiency virus 1; assay: Antiviral activity against wild type HIV1 IIIB infected in human TZM-bl cells; assay type: functional, organism-based; conditions: Human immunodeficiency virus 1, IIIB
Summary of the method: (§1)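 TZM-bl cells (2x10⁵/mL) infected with HIV-1 IIIB grown in H9 cells, with 15 µg/mL DEAE-dextran; serial dilutions from 10 mM DMSO stocks, DMSO held constant (0.005% or 0.05%); 37°C, 5% CO₂, 48 hr; cells lysed, luciferase RLU read.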

[2] = test system: Human immunodeficiency virus 1; assay: Antiviral activity against HIV1 harboring Y181C mutant infected in human TZM-bl cells; assay type: functional, organism-based; conditions: Human immunodeficiency virus 1, TZM-bl
Summary of the method: (§2)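 TZM-bl cells (2x10⁵/mL) were infected with mutant virus in the presence of 15 µg/mL DEAE-dextran. A17 (IIIB variant) was grown in H9 cells; the other mutants were NL4-3-based plasmids transfected into 293T cells, then expanded in H9 cells. Compounds were tested at 0.05–500 nM (DMSO constant within an assay) for 48 hr at 37°C. Read-out was luciferase RLU from lysed cells, with at least 6 replicates over multiple days.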

[3] = test system: Human immunodeficiency virus 1; assay: Antiviral activity against HIV1 harboring K103N mutant infected in human TZM-bl cells; assay type: functional, organism-based; conditions: Human immunodeficiency virus 1, TZM-bl; summary of the method: as §2
[4] = Selectivity ratio of IC50 for antiviral activity against wild type HIV1 IIIB infected in human TZM-bl cells to IC50 for antiviral activity against HIV1 harboring L100I/K103N double mutant infected in human TZM-bl cells; assay type: toxicity, cell-based; conditions: human immunodeficiency virus 1
Summary of the method: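 TZM-bl cells (2x10⁵/mL) with 15 µg/mL DEAE-dextran were infected with HIV-1 IIIB, A17 (K103N/Y181C) IIIB variant, or NL4-3-based NNRTI-resistant mutants. Compound was present at 0.05–500 nM (DMSO held constant, 0.005% or 0.05%) for 48 hr at 37°C, 5% CO₂.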

TZM = assay: Cytotoxicity against human TZM-bl cells assessed as reduction in cell viability by MTS assay; assay type: functional
[5] = Metabolic stability in mouse liver microsome measured up to 60 mins presence of NADPH; assay type: ADME; conditions: microsomes, 1 h
[6] = Metabolic stability in human liver microsome measured up to 60 mins presence of NADPH; assay type: ADME; conditions: microsomes, 1 h
[7] = target: Voltage-gated inwardly rectifying potassium channel KCNH2 (Homo sapiens, UniProt Q12809); assay: Inhibition of hERG by fluorescence polarization assay; assay type: toxicity
[8] = test system: Human immunodeficiency virus; assay: Antiviral activity against wild type HIV IIIB infected in human TZM-bl cells; assay type: functional, organism-based; conditions: Human immunodeficiency virus 1, IIIB; summary of the method: as §1
[9] = AUC (0 to 24 hrs) in BALB/c mouse plasma at 250 mg/kg, IG measured at 0.5 to 24 hrs by HPLC-MS analysis; assay type: ADME, organism-based; design: time upper 24 hrs, time lower 0.5 hrs, dose 250 mg/kg, route ig; conditions: po
Summary of the method: (§3)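 Mice averaging 20 g (24 animals) were fasted 1 h before and 1 h after dosing. They received 250 mg/kg as 0.5 ml suspension in 1% CMC, 0.05% Tween 80 by intragastric intubation. Blood and brain were taken after decapitation at 0.5, 1, 2, 3, 5, 8 and 24 h (3 per time point). Plasma was frozen at -20°C and brain at -120 °C. Quantification was by UPLC-HRMS (ESI+, EIC m/z 476.0691) against plasma-matrix standards. Parameters were derived by noncompartmental analysis; LLOQ 5 ng/ml, with values below it set to 2.5.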

[10] = AUC (0 to infinity) in BALB/c mouse brain at 250 mg/kg, IG measured at 0.5 to 24 hrs by HPLC-MS analysis; assay type: ADME, organism-based; design: time upper 24 hrs, time lower 0.5 hrs, dose 250 mg/kg, route ig; conditions: po; summary of the method: as §3
[11] = Tmax in BALB/c mouse plasma at 250 mg/kg, IG measured at 0.5 to 24 hrs by HPLC-MS analysis; assay type: ADME, organism-based; conditions: in vivo, po, time 0.5-24 hrs; summary of the method: as §3
[12] = Tmax in BALB/c mouse brain at 250 mg/kg, IG measured at 0.5 to 24 hrs by HPLC-MS analysis; assay type: ADME, organism-based; conditions: po, time 0.5-24 hrs; summary of the method: as §3
[13] = Half life in BALB/c mouse plasma at 250 mg/kg, IG measured at 0.5 to 24 hrs by HPLC-MS analysis; assay type: ADME, organism-based; conditions: in vivo, po, time 0.5-24 hrs; summary of the method: as §3
[14] = Half life in BALB/c mouse brain at 250 mg/kg, IG measured at 0.5 to 24 hrs by HPLC-MS analysis; assay type: ADME, organism-based; conditions: in vivo, po, time 0.5-24 hrs; summary of the method: as §3
[15] = Subacute toxicity in BALB/c mouse assessed as pathological change in spleen at 25 to 250 mg/kg, IG measured daily for 30 days by H and E staining based histological analysis; assay type: organism-based; conditions: in vivo, po, 720 h, dose 25-250 mg/kg, time 30 day
Summary of the method: (§4)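 Male Balb/C mice (17 per group) received 25 or 250 mg/kg intragastrically in 1% starch gel once daily for 30 days, against starch gel controls. Internal organs were examined macroscopically after the study. Sections were paraffin-embedded and stained with hematoxylin and eosin.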

[16] = Subacute toxicity in BALB/c mouse assessed as pathological change in intestine at 25 to 250 mg/kg, IG measured daily for 30 days by H and E staining based histological analysis; assay type: organism-based; conditions: in vivo, po, 720 h, dose 25-250 mg/kg, time 30 day; summary of the method: as §4
[17] = Subacute toxicity in BALB/c mouse assessed as pathological change in liver at 25 to 250 mg/kg, IG measured daily for 30 days by H and E staining based histological analysis; assay type: organism-based; conditions: in vivo, po, 720 h, dose 25-250 mg/kg, time 30 day; summary of the method: as §4
[18] = Subacute toxicity in BALB/c mouse assessed as reduction in alkaline phosphatase level at 250 mg/kg, IG measured daily for 30 days; assay type: organism-based; conditions: in vivo, po, 720 h, time 30 day
Summary of the method: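 Dosing was daily intragastric 25 or 250 mg/kg in 1% starch gel (0.2 ml/20 g) for 30 days in male Balb/C mice, 17 per group, with starch gel controls. After the final dose, mice were fasted for 2 h with water available, then bled. Serum was clotted for 30 min at room temperature and centrifuged at 3500 rpm. Total protein, urea, creatinine, AST, ALT and alkaline phosphatase were assayed and compared by Mann-Whitney with Holm-Šídák, p < 0.05.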

[19] = Subacute toxicity in BALB/c mouse assessed as reduction in hemoglobin level at 25 to 250 mg/kg, IG measured daily for 30 days; assay type: organism-based; conditions: in vivo, po, 720 h, dose 25-250 mg/kg, time 30 day
[20] = Subacute toxicity in BALB/c mouse assessed as reduction in hematocrit level at 25 to 250 mg/kg, IG measured daily for 30 days; assay type: organism-based; conditions: in vivo, po, 720 h, dose 25-250 mg/kg, time 30 day
[21] = Subacute toxicity in BALB/c mouse assessed as reduction in RBC count at 25 to 250 mg/kg, IG measured daily for 30 days; assay type: organism-based, Erythrocyte; conditions: in vivo, po, 720 h, dose 25-250 mg/kg, time 30 day
[22] = Subacute toxicity in BALB/c mouse assessed as reduction in platelets count at 25 to 250 mg/kg, IG measured daily for 30 days; assay type: organism-based; conditions: in vivo, po, 720 h, dose 25-250 mg/kg, time 30 day
[23] = Subacute toxicity in BALB/c mouse assessed as reduction in reticulocytes count at 25 to 250 mg/kg, IG measured daily for 30 days; assay type: organism-based; conditions: in vivo, po, 720 h, dose 25-250 mg/kg, time 30 day
[24] = Subacute toxicity in BALB/c mouse assessed as effect on kidney weight at 25 to 250 mg/kg, IG measured daily for 30 days; assay type: organism-based; conditions: in vivo, po, 720 h, dose 25-250 mg/kg, time 30 day
[25] = Subacute toxicity in BALB/c mouse assessed as effect on lung weight at 25 to 250 mg/kg, IG measured daily for 30 days; assay type: organism-based; conditions: in vivo, po, 720 h, dose 25-250 mg/kg, time 30 day
[26] = Neurotoxicity in mouse primary neurons assessed as loss of MAP-2 intensity at 0.0001 to 10 uM incubated for 48 hrs by semi-quantitative analysis; conditions: neuron

Sequence of Voltage-gated inwardly rectifying potassium channel KCNH2 (Q12809 whole entry): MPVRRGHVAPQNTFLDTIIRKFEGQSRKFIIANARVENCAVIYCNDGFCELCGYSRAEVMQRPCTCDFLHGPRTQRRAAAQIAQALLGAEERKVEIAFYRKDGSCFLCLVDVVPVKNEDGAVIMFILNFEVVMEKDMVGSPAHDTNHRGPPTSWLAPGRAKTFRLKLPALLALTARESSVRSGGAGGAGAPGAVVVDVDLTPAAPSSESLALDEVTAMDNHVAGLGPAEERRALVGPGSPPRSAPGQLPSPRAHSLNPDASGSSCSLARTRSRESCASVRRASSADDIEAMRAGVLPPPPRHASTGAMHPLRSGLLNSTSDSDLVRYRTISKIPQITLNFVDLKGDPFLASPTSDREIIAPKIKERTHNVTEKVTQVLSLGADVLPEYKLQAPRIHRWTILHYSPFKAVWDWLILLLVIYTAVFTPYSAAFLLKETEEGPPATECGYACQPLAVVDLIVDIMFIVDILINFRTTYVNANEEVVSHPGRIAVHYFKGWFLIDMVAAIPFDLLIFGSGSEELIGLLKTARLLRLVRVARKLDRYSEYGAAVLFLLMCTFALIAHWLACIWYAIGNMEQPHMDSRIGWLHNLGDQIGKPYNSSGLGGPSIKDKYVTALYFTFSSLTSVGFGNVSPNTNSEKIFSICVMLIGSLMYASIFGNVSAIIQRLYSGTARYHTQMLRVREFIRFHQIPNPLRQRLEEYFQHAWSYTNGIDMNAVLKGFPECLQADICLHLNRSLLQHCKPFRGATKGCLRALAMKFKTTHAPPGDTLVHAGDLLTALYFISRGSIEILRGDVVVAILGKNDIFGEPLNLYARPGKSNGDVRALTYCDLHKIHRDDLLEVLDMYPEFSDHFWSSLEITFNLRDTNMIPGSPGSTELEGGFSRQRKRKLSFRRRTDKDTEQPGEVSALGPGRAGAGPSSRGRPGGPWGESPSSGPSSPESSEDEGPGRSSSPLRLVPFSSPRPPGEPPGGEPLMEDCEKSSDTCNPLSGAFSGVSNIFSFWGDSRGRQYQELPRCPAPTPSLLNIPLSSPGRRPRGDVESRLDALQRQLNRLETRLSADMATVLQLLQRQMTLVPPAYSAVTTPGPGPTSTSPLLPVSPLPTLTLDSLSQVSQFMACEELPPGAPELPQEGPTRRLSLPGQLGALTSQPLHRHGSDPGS

N#C/C=C/c1ccc2c(S(=O)(=O)n3nc(Nc4ccc(C#N)c(Cl)c4)nc3N)cccc2c1
IC50 [1]: 0.24 nM | IC50 [2]: 3.7 nM | IC50 [3]: 5.9 nM | Ratio IC50 [4]: 75 | CC50 (TZM): 4800 nM | Stability [5]: Stable | Stability [6]: Stable | IC50 [7]: 11500 nM | IC50 [8]: 0.31 nM | AUC(0-t) [9]: 397 µg·h/mL | AUC(0-inf) [10]: 184 µg·h/mL | Tmax [11]: 0.7 h | Tmax [12]: 2 h | t1/2 [13]: 7.7 h | t1/2 [14]: 11.5 h | Activity [15]: Non-Toxic | Activity [16]: Non-Toxic | Activity [17]: Toxic | Activity [18]: Non-Toxic | Activity [19]: Non-Toxic | Activity [20]: Non-Toxic | Activity [21]: Non-Toxic | Activity [22]: Non-Toxic | Activity [23]: Non-Toxic | Activity [24]: Non-Toxic | Activity [25]: Non-Toxic | Activity [26]: Non-Toxic
